MBD2 inh: inhibitors of MBD2 binding to methylated DNA, primary screen, biochemical, TR-FRET, DNA-binding domain, human. Methyl-CpG-binding domain protein 2 (Homo sapiens), Q9UBB5. MBD2 binding to methylated oligonucleotide. inhibition, % at 4.4 µM. 370,000 compounds, 0.31% hits. AID 686964, 2013; in the data active means inhibition above about 13%
LEDGF integ inh: blockers of LEDGF/p75-dependent integrase strand transfer – biochemical, TR-FRET, high throughput, primary screen | inhibition, % at 3.7 µM | AID 743269, 2014 | HIV-1 integrase (with human LEDGF/p75) | TR-FRET IN-LEDGF/p75 DNA integration, Eu/Cy5 | 370,000 compounds, 0.64% hits;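 active means inhibition above the screen-wide mean plus 3 SD, cut at about 13% in these data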;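 further: signal is the Cy5 over europium emission ratio at 671 and 618 nm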
CSN deneddyl inh: inhibitors of CSN-mediated cullin deneddylation, primary screen, biochemical, fluorescence polarization, uHTS; inhibition, % at 12.5 µM; COP9 signalosome complex subunit 5 (Homo sapiens), Q92905; Purified CSN, SCF-Nedd8-OG deneddylation; 360,000 compounds, 0.38% hits;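 active means pattern-corrected inhibition above about 35%, with an unprinted fluorescence ratio check between 0.5 and 1.5, limit read from the data, passing the limit was not always enough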
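assay system = purified human Csn5 enzyme expressed in HEK293T cells | amount = 0.24 nM enzyme | buffer or medium = Tris/NaCl/DTT buffer, pH 7.5 | reagent = 10 nM SCFSkp2-Nedd8OG | compound = one concentration, 12.5 µM, 0.25% DMSO | times = 90 min reaction at room temperature | signal = FP | read-out basis = % inhibition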
UHRF1 MBD2 ctr: UHRF1 methylated DNA binding inhibitors, primary screen, counter-screen for MBD2 inhibitor project, biochemical, TR-FRET, human UHRF1, single concentration. E3 ubiquitin-protein ligase UHRF1 (Homo sapiens), Q96T88. UHRF1 binding to methylated oligo. inhibition, % at 4.4 µM. 370,000 compounds, 0.75% hits. AID 687016, 2013; in the data active means inhibition above about 21%;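 further: UHRF1 SRA domain binding a hemimethylated CpG hairpin DNA probe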
ATG4B inhibitor: ATG4B protease inhibitors, primary screen, biochemical, fluorescence, uHTS | inhibition, % at 8.33 µM | ATG4B cleavage of LC3-PLA2, NBD-HPC fluorescence, 1 h | Cysteine protease ATG4B (Homo sapiens), Q9Y4P1 | 340,000 compounds, 0.51% hits; in the data active means inhibition above about 40%
Target sequence (Q9Y4P1 whole entry, looked up): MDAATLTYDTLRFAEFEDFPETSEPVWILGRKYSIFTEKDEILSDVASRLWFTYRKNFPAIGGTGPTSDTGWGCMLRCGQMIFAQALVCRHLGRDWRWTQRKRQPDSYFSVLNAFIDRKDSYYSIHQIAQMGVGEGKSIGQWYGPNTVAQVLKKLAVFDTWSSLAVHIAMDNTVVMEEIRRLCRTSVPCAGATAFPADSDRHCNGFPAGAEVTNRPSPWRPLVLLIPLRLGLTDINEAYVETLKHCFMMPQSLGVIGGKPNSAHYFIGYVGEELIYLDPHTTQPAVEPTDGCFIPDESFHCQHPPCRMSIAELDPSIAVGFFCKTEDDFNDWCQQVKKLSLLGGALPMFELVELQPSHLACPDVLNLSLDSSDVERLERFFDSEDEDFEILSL
rCAG RNA binder: binders of r(CAG) RNA repeats, primary screen, biochemical, fluorescence; r(CAG) RNA repeat, TO-PRO-1 dye displacement fluorescence; inhibition, % at 3 µM; 370,000 compounds, 1.3% hits;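 active means inhibition above the plate cutoff, the mean of all test compounds on that plate plus 3 SD, cut at about 35% in these data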;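 further: higher means more dye released from RNA so lower well fluorescence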
ATG4B conf: ATG4B protease inhibitors, retest, confirmation, biochemical, fluorescence, single concentration | shares compounds with ATG4B inhibitor | ATG4B protease fluorescent substrate cleavage assay | inhibition, % at 8.33 µM | 320 compounds, 92% hits | AID 504757, 2011; in the data active means inhibition above about 39%
PLA2 counter: PLA2 enzyme inhibition, counter-screen for ATG4B inhibitor project, biochemical, single concentration, uHTS hits; AID 588402, 2011; purified PLA2, NBD-C6-HPC fluorescence, 45 min; inhibition, % at 8.33 µM; 1,600 compounds, 66% hits; shares compounds with ATG4B inhibitor; in the data active means inhibition above about 50%
Target sequence (P04054 whole entry, looked up): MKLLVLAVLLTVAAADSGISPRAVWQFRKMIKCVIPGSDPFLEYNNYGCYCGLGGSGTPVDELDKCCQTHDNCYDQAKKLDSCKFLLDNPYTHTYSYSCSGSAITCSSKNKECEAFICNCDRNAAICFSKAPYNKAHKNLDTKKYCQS
A number is an active result; - = inactive; . = no result shown. Sampled rows, rich in hits. Any-hit rate of the full collection: about 3.1%.

SMILES	MBD2 inh	LEDGF integ inh	CSN deneddyl inh	UHRF1 MBD2 ctr	ATG4B inhibitor	rCAG RNA binder	PLA2 counter	others
COC(CNC(=O)[C@H](Cc1ccccc1)NC(C)(C)C(=O)NC1CCCCC1)OC	-	-	.	-	.	.	.
CCOC(=O)[C@]12CCCCC/C=C\1N(Cc1ccc(OC)cc1)C(=O)[C@H]2CC(=O)N1CCC(c2ccccc2)CC1	-	-	.	-	.	-	.
COc1ccc(-n2nc3c(N4CCC(C(=O)N5CCCCCC5)CC4)nnc(C)c3c2C)cc1	-	-	-	-	75	-	79
O=C(O)CC1(CC(=O)NCc2ccc(C(F)(F)F)cc2)CCCCC1	-	-	-	-	-	-	.
COC(=O)C(C)N(C(=O)c1ccc(C(=O)c2ccccc2)cc1)c1c(C)cccc1C (stereo unspecified)	-	-	-	-	57	-	-	ATG4B conf=58
CCCCC1=CC2=CC(=O)C(C)(OC(=O)CCc3ccccc3)C(=O)C2=CO1 (stereo unspecified)	-	-	-	-	42	-	69
O=C(COC(=O)c1ccccc1Nc1ccccc1)c1ccccc1	-	-	-	-	53	-	52
O=C(CSc1nnc(-c2cccnc2)n1-c1ccccc1)Nc1ccc(OCc2ccccc2)cc1	-	-	.	-	.	-	.
COc1ccc(NC(=O)CSc2ncnc3scc(-c4ccc(C)cc4)c23)cc1OC	-	-	.	-	.	-	.
O=S1(=O)N(Cc2ccccc2F)CCCN1Cc1c(F)cccc1Cl	-	-	-	-	68	-	83
CCC(O)(c1ccc(NC(=O)OC(C)(C)C)cc1)c1cc(OC)cc(OC)c1 (stereo unspecified)	-	-	.	-	.	-	.
O=c1cc(-c2ccccc2Cl)oc2c(NS(=O)(=O)c3cccs3)ccc(O)c12	-	-	-	-	57	-	74
O=C(CSc1nnc(-c2cccnc2)n1-c1ccccc1)c1ccccc1Cl	-	-	.	-	.	-	.
N#Cc1nc(-c2ccc(OCc3ccccc3)cc2)oc1N1CCC(C(N)=O)CC1	-	-	-	-	-	-	.
NS(=O)(=O)c1ccc(NC(=O)c2ccc(S(=O)(=O)N3CCc4ccccc43)cc2)cc1	-	-	-	-	-	-	.
NC(=O)C1CCN(C2=C(NS(=O)(=O)c3ccc(Br)cc3)C(=O)c3ccccc3C2=O)CC1	-	-	-	-	64	-	60
CC1=CC(c2ccccc2)=NS(=O)(=O)N1	-	-	-	-	-	-	.
Cc1ccccc1-c1cc(-c2ccccc2O)n[nH]1	-	-	-	-	58	-	65
COC(=O)[C@@H](CC(C)C)CP(=O)(OC)[C@@H](C)NC(=O)OCc1ccccc1 (stereo partly specified)	-	-	.	-	.	-	.
O=c1nc(/C=C/c2ccccc2C(F)(F)F)cc(C(F)(F)F)[nH]1	-	-	-	-	45	-	59
O=c1[nH]c2cc3c(cc2cc1CN(Cc1nnnn1CC1CCCO1)C1CCCC1)OCO3 (stereo unspecified)	-	-	-	-	-	-	.
CC(C)Oc1ccc(C(CC(=O)NCc2ccco2)c2ccccc2)cc1 (stereo unspecified)	-	-	-	-	44	-	-	ATG4B conf=65
COC(=O)c1cc2c(c3c4cc(OC)ccc4n(C(=O)c4ccccc4)c13)C(=O)N(C1CCCCC1)C2	-	-	.	-	.	-	.
COC(=O)C1=C(C)Nc2nc(SCc3ccccc3)[nH]c(=O)c2C1c1cccs1 (stereo unspecified)	-	-	-	-	53	-	-
Nc1nc(SCc2ccccc2[N+](=O)[O-])c2ncn(Cc3ccccc3)c2n1	-	-	-	-	50	-	58
SMILES	MBD2 inh	LEDGF integ inh	CSN deneddyl inh	UHRF1 MBD2 ctr	ATG4B inhibitor	rCAG RNA binder	PLA2 counter	others
COc1ccccc1N1CCN(S(=O)(=O)c2ccc3nc(-c4ccccc4)[nH]c3c2)CC1	-	-	-	-	59	-	58
CCOC(=O)[C@@]12CCC3=C1N(CCC3)C(=O)[C@H](CC(=O)NCc1ccc(C)o1)C2	-	-	.	-	.	-	.
O=C(N/N=C/c1ccccc1Cl)c1nc2ccc([N+](=O)[O-])cc2c(=O)[nH]1	-	-	-	-	41	-	-	ATG4B conf=66
O=C(CNCCc1ccc(Cl)cc1Cl)NCc1ccco1	-	-	-	-	41	-	-	ATG4B conf=66
COc1cccc(NC(=O)CN(C)C(=O)c2cc(-c3ccco3)nc3ccccc23)c1	-	-	-	-	-	-	.
CC(=O)c1ccc(C(=O)N2CCCC(Nc3ccc(C(C)C)cc3)C2)s1 (stereo unspecified)	-	-	-	-	49	-	56
Cc1[nH][nH]c(=O)c1C(c1ccc(-c2ccc(C(=O)O)cc2)o1)c1c(C)[nH][nH]c1=O	-	-	-	-	-	-	.
CC(C)(C)c1ccc(C(=O)N/C(=C\c2ccco2)C(=O)O)cc1	-	-	-	-	-	-	.
CC(C)C(=O)N1CC[C@H]2[C@H](CCCN2Cc2cc(F)cc(F)c2)C1	-	-	.	-	.	-	.
CCOc1cc(/C=C2\SC(=S)N(N3CCOCC3)C2=O)ccc1O	-	-	-	-	-	-	.
Cc1ccc(S(=O)(=O)/C(C#N)=C/c2c(N3CC(C)OC(C)C3)nc3c(C)cccn3c2=O)cc1 (stereo unspecified)	-	-	-	-	44	-	51
COc1ccc(Cc2nnc(NC(=O)c3cccc([N+](=O)[O-])c3)s2)cc1	-	-	-	-	51	-	-
Cc1onc(-c2ccccc2)c1C(=O)NC(=S)Nc1sc2c(c1C#N)CCCC2	-	-	-	-	-	-	.
CCc1nnc(NS(=O)(=O)c2ccc(NC(=O)OC)cc2)s1	-	-	-	-	-	-	.
Cc1nn(-c2ccccc2)c(N)c1N=Nc1ccc2ccccc2c1	-	-	-	-	78	-	91
Cc1c(C)c(C)c(CO/N=C/c2cccs2)c(C)c1C	-	-	-	-	60	-	-	ATG4B conf=66
O=C(Nc1cccc(-c2cnc3ccccc3n2)c1)c1ccccc1	-	-	-	-	-	-	.

Screens from PubChem.
